Converted amounts (≈) assume the structure as drawn.
Legend:
Type in all cases: functional
[1] = Cytotoxicity against human SQC1 cells after 72 hrs by SRB method; conditions: SQC1, 72 h, read-out: ED50 (the source's name)
Procedure, shortened: (§1)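 Cell lines kept in RPMI 1640 with 10% fetal bovine serum, 37 °C, 5% CO2, 100% humidity. Log-phase cells treated in triplicate with glycolipids over 0.16–20 μg/mL for 72 h at 37 °C, 5% CO2. Cell concentration determined by sulforhodamine B staining; ED50 taken as dose inhibiting 50% of control growth. Ellipticine as positive control.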

[2] = system: KB; assay: Cytotoxicity against human KB cells after 72 hrs by SRB method; conditions: read-out: ED50 (the source's name); procedure, shortened: as §1
[3] = system: OVCAR; assay: Cytotoxicity against human OVCAR cells after 72 hrs by SRB method; conditions: read-out: ED50 (the source's name); procedure, shortened: as §1
[4] = system: HCT-15; assay: Cytotoxicity against human HCT-15 cells after 72 hrs by SRB method; conditions: HCT-15, 72 h, read-out: ED50 (the source's name); procedure, shortened: as §1

Structure (SMILES)	EC50 [1] [µg/mL]	EC50 [2] [µg/mL]	EC50 [3] [µg/mL]	EC50 [4] [µg/mL]
C/C=C(\C)C(=O)O[C@H]1[C@H](O)[C@@H](O)[C@H](O[C@@H]2[C@H]3OC(=O)CCCCCCCCC[C@H](CCCCC)O[C@@H]4O[C@H](C)[C@@H](O)[C@H](O)[C@H]4O[C@@H]4O[C@H](CO)[C@@H](O)[C@H](O)[C@H]4O[C@H](O[C@H]2C)[C@@H]3OC(=O)[C@@H](C)CC)O[C@@H]1C [SCAMMONIN I]	> 15	7 (≈ 6.85 µM)	> 15	> 15
CCCCC[C@H]1CCCCCCCCCC(=O)O[C@@H]2[C@@H](O[C@@H]3O[C@H](C)[C@@H](O)[C@H](O)[C@H]3O)[C@H](C)O[C@@H](O[C@H]3[C@H](O[C@H]4[C@H](O1)O[C@H](C)[C@@H](O)[C@@H]4O)O[C@H](COC(=O)[C@@H](C)CC)[C@@H](O)[C@@H]3O)[C@@H]2OC(=O)[C@H](C)[C@@H](C)O [ORIZABIN VI]	> 15	7 (≈ 6.74 µM)	> 15	> 15
CCCCC[C@H]1CCCCCCCCCC(=O)O[C@@H]2[C@@H](O[C@@H]3O[C@H](C)[C@@H](OC(=O)[C@H](C)[C@@H](C)O)[C@H](O)[C@H]3O)[C@H](C)O[C@@H](O[C@H]3[C@H](O[C@H]4[C@H](O1)O[C@H](C)[C@@H](O)[C@@H]4O)O[C@H](CO)[C@@H](O)[C@@H]3O)[C@@H]2OC(=O)[C@@H](C)CC [ORIZABIN V]	> 15	7 (≈ 6.74 µM)	> 15	> 15
CCCCC[C@H]1CCCCCCCCCC(=O)O[C@@H]2[C@@H](O[C@@H]3O[C@H](C)[C@@H](O)[C@H](O)[C@H]3O)[C@H](C)O[C@@H](O[C@H]3[C@H](O[C@H]4[C@H](O1)O[C@H](C)[C@@H](O)[C@@H]4O)O[C@H](CO)[C@@H](O)[C@@H]3O)[C@@H]2OC(=O)[C@@H](C)CC [SCAMMONIN II]	> 15	7 (≈ 7.45 µM)	> 15	> 15
Cc1c2ccncc2c(C)c2c1[nH]c1ccccc12 [ELLIPTECINE]	0.41 (≈ 1.66 µM)	0.33 (≈ 1.34 µM)	0.58 (≈ 2.35 µM)	0.24 (≈ 0.974 µM)
CCCCC[C@H]1CCCCCCCCCC(=O)O[C@H]2[C@H](O)[C@@H](COC(=O)[C@H](C)[C@@H](C)O)O[C@@H](O[C@H]3[C@H](O1)O[C@H](C)[C@@H](O)[C@@H]3O)[C@@H]2O[C@@H]1O[C@@H](C)[C@H](O[C@@H]2O[C@H](C)[C@@H](O)[C@H](O)[C@H]2O)[C@@H](O)[C@H]1OC(=O)[C@@H](C)CC [ORIZABIN VIII]	> 15	7 (≈ 6.74 µM)	> 15	> 15
CCCCC[C@H]1CCCCCCCCCC(=O)O[C@@H]2[C@@H](O[C@@H]3O[C@H](C)[C@@H](O)[C@H](O)[C@H]3O)[C@H](C)O[C@@H](O[C@H]3[C@H](O[C@H]4[C@H](O1)O[C@H](C)[C@@H](O)[C@@H]4O)O[C@H](COC(=O)[C@H](C)[C@@H](C)O)[C@@H](O)[C@@H]3O)[C@@H]2OC(=O)[C@@H](C)CC [ORIZABIN VII]	> 15	7 (≈ 6.74 µM)	> 15	> 15

— ChEMBL document CHEMBL1144082, “Orizabins V-VIII, tetrasaccharide glycolipids from the Mexican scammony root (Ipomoea orizabensis)” (1999)
